NPY-Y1 PAM-ag = human NPY-Y1 potentiation or agonism, primary screen; NPY-Y1 expressing cells, potentiator/agonist activation; P25929; actives 0.37% (n = 220,000); activation, % at 3.6 µM; in the data active = activation above about 33%, passing the limit was not always enough;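 also: cells stimulated with NPY at EC10 then isoproterenol at EC100; 0% = low agonist plus stimulus and 100% = saturating agonist plus stimulus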
Target sequence (P25929 whole entry, looked up): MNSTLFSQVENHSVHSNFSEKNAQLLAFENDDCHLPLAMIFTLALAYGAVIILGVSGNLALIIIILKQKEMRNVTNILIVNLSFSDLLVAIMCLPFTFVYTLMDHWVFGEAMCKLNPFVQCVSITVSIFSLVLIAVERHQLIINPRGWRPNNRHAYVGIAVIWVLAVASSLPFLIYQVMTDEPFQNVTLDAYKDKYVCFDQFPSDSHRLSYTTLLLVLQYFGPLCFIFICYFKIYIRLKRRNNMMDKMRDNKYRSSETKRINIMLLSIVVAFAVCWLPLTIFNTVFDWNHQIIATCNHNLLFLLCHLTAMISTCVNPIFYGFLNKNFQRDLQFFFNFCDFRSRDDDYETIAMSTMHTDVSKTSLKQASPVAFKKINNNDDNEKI
NPY2 pot ag = human NPY-Y2 potentiation or agonism, primary screen; cells expressing NPY-Y2, potentiator/agonist read-out; actives 0.45% (n = 220,000); activation, % at 3.6 µM; in the data active = activation above about 27%;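 also: cells stimulated with NPY near EC25 plus isoproterenol at EC100; 0% = vehicle plus submaximal agonist and 100% = vehicle plus saturating agonist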
NPY Y1 blocker = antagonists of human neuropeptide Y receptor Y1 | P25929 | HEK293-CNG Y1 cells, membrane potential fluorescence; NPY at EC95, then isoproterenol | inhibition, % at 3.6 µM | actives 1% (n = 200,000) | AID 1040;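 active = inhibition above the campaign mean inhibition of all tested compounds plus 3 SD, cut at about 20% in these data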;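 also: 0% = DMSO wells given NPY plus isoproterenol and 100% = isoproterenol alone without NPY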
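Material: HEK293 Y1/CNG channel cell line; also added: NPY (25 nM), isoproterenol (1 µM), Ro 20-1724 (25 µM); doses: one concentration, 3.6 µM, in 0.4% DMSO; schedule: compound incubation 1 h at room temperature, readout 45 min post-stimulation; technique: membrane potential fluorescence; measure: fluorescence ratio normalized to % inhibition between controls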
NPY Y2 blocker = antagonists of human neuropeptide Y receptor Y2; P49146; NPY-Y2 expressing cells, antagonist mode; inhibition, % at 2.7 µM; actives 0.99% (n = 140,000); AID 793; in the data active = inhibition above about 17%;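 also: 0% = vehicle with agonist challenge and 100% = reference antagonist with challenge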
NPY1 antag ctr = counter-screen for NPY-Y2 antagonists: human NPY-Y1 antagonism; shares compounds with NPY Y2 blocker; cell-based NPY-Y1 antagonism counterscreen; inhibition, % at 3.6 µM; actives 19% (n = 710); AID 1256; in the data active = inhibition above about 20%;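 also: cells challenged with NPY then isoproterenol with cAMP sensed through a CNG channel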
NPY-Y2 ant conf = confirmation of human neuropeptide Y receptor Y2 antagonists. actives 32% (n = 710). HEK293 NPY-Y2 CNG channel, membrane potential fluorescence. shares compounds with NPY Y2 blocker. AID 1257. inhibition, % at 2.8 µM;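 active = mean inhibition of triplicate wells above the hit cutoff set in the primary screen, cut at about 17% in these data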;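 also: 0% = DMSO with NPY challenge and 100% = BIIE0246 high control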
An asterisk follows results filed as active; nt = not tested or not shown; ! = not confirmed by another sample. Rows were chosen to be rich in hits. Some 1.8% of all compounds tested hit in one or more screens of this group.

SMILES	NPY-Y1 PAM-ag	NPY2 pot ag	NPY Y1 blocker	NPY Y2 blocker	NPY1 antag ctr	NPY-Y2 ant conf
C=CCOc1ccc2ccccc2c1/C=N/O	-29	-7	17	20*	7	7
C=CCn1c(SCc2c(C(=O)OC)sc(N)c2C(=O)OC)nnc1-c1ccc(Br)cc1	-2	-19	10	14	nt	nt
CCN1CCN(C(=O)c2cc3nc(-c4ccccc4)cc(C(F)(F)F)n3n2)CC1	-18	11	0	0	nt	nt
CCC(=O)Nc1nc(-c2ccc3c(c2)CC(C)N3S(C)(=O)=O)cs1 (stereo not given)	7	-13	-3	nt	nt	nt
Cc1ccc(CN(C(=O)Cn2nnc3ccccc32)C(C(=O)NCc2ccco2)c2ccc(C)o2)cc1 (stereo not given)	-3	-6	1	2	nt	nt
CC(C)(C)N(Cc1cc2ccccc2[nH]c1=O)C(=O)c1ccco1	-6	-8	-5	nt	nt	nt
COc1ccc(/C=N/NC(=O)CC2N=C(Cc3ccccc3)NNC2=O)cc1OC (stereo not given)	-1	-1	11	0	nt	nt
CCOc1ccc(C(CC(=O)O)NC(=O)c2sc3ccccc3c2Cl)cc1 (stereo not given)	-43	-23	18	19*	22*	28*
CN(C)C(=O)C(CCN1CCC(O)(c2ccc(Cl)cc2)CC1)(c1ccccc1)c1ccccc1	-39	0	19	25*	15	28*
O=C(COC(=O)c1cc2ccccc2cc1O)NC(=O)NCc1ccco1	-15	-29	21*	nt	nt	nt
COc1cccc(C(=O)NNC2=CC(=O)CC(C)(C)C2)c1	4	2	1	2	nt	nt
Cc1ccc(CN2C3=NCCCN3c3ccccc32)cc1	-40	-14	11	9	nt	nt
O=C(NC1CCCCCC1)c1c2c(nc3ccccc13)CCN(Cc1ccccc1)C2	6	-6	10	56*	81*	67*
O=C1COc2ccc(C(=O)COc3ccc([N+](=O)[O-])cc3)cc2N1	8	-2	nt	nt	nt	nt
O=C(NC1CCCCCCC1)C1c2ccccc2C(=O)N1Cc1ccco1 (stereo not given)	6	-28	11	13	nt	nt
CCOc1cc(N2CCOCC2)c(OCC)cc1NC(=O)COC(=O)[C@@H]1CCCN1S(=O)(=O)c1ccccc1F	13	11	3	nt	nt	nt
Cc1cccc(NC(=S)N(CCN(C)C)Cc2cc3cc(C)cc(C)c3[nH]c2=O)c1	-8	5	17	19*	14	27*
COc1ccccc1NC(=O)c1ccc(COc2ccc3c(c2)CCC3)cc1	-8	3	4	22*	4	16
CCC(C)(C(=O)NC1CCCCC1)N(Cc1ccco1)C(=O)c1ccccn1 (stereo not given)	-20	-19	14	17*	12	9
COCCNC(=O)C(c1cccnc1)N(Cc1ccc(C)cc1)C(=O)Cn1nnc2ccccc21 (stereo not given)	3	-14	-5	nt	nt	nt
CC(=O)c1sc(NC(=O)C=C(C)C)nc1C	12	19	-1	0	nt	nt
O=C(Cc1ccccc1)NCCC1=CCCCC1	-3	5	1	7	nt	nt
CC(C)OC(=O)/C(=C/c1ccc2c(c1)c1ccccc1n2C)NC(=O)c1ccccc1	-15	-17	2	21*	6	20*
Cc1ccc(C(C(=O)NC2CCCCC2)N(Cc2cccnc2)C(=O)C2COc3ccccc3O2)o1 (stereo not given)	8	2	7	25*	3	8
CC12CN(C(=S)Nc3ccccc3)CC(C)(CN(C(=S)Nc3ccccc3)C1)C2=O	-4	-9	-1	nt	nt	nt
SMILES	NPY-Y1 PAM-ag	NPY2 pot ag	NPY Y1 blocker	NPY Y2 blocker	NPY1 antag ctr	NPY-Y2 ant conf
Cc1cc(C)c(NC(=O)COC(=O)CSc2ccc(Br)cc2C)c(C)c1	3	1	6	18*	6	7
c1ccc(CSc2nnc(-c3cccs3)n2Cc2ccco2)cc1	6	8	15	19*	11	10
O=C(/C=C/c1cccc(Cl)c1)c1nc2ccccc2[nH]1	4	-10	3	18*	12	34*
COc1ccc(Cn2c(-c3ccc(OC)cc3)nc3ccccc32)cc1	-8	-13	8	21*	12	6
N#CCCN1CCN(C2=NC(=O)/C(=C\c3cccs3)S2)CC1	-1	-3	4	nt	nt	nt
CC(C)CCNC(=O)CN(C(=O)CCC(=O)Nc1ccccn1)c1ccc(F)c(Cl)c1	-7	17	1	nt	nt	nt
Cc1ccccc1OCC(O)Cn1c(=N)n(CCN2CCOCC2)c2ccccc21 (stereo not given)	-16	-2	30*!	28*	10	7
Cn1cnnc1-c1cccc(NC(=O)c2cc(F)c(F)cc2Cl)c1	4	-1	8	nt	nt	nt
COc1ccc(-c2c(=O)n(OCc3ccccc3[N+](=O)[O-])c3ccccc3[n+]2[O-])c(OC)c1	18	-4	0	nt	nt	nt
C/C(=N\O)c1ccc(N2C(=O)C3CC=C(Cl)CC3C2=O)cc1 (stereo not given)	-5	-22	13	23*	5	17
O=c1c2c3c(sc2nc2sc(CN4CCOCC4)cn12)CCCC3	5	5	3	3	nt	nt
N#Cc1ccsc1NC(=O)c1cccc([N+](=O)[O-])c1	-11	5	2	nt	nt	nt
CCNc1ccc2noc3c2c1C(=O)c1ccccc1-3	72*	49*	15	45*	15	8
O=C(CN1CCN(c2ncccn2)CC1)NCc1ccccc1	-24	-8	3	0	nt	nt
Cc1cc(C)n(-c2nncn2NC(=O)c2ccc(Cl)cc2O)n1	15	-10	2	2	nt	nt
CCN(CC)C(=O)CSc1nc(-c2ccc(C)cc2)nc2c1COC(C)(C)C2	2	6	7	20*	5	4
CCCC(c1nnnn1C(C)(C)CC)N1CCN(C2CCCC2)CC1 (stereo not given)	-21	-23	19	25*	15	8
O=C(NC1CCCCC1)c1cnn2c(C(F)(F)F)cc(-c3ccco3)nc12	-25	5	13	19*	10	3
O=C(COC(=O)/C=C/c1ccc(Cl)cc1)Nc1ccc2c(c1)OCCO2	3	7	6	17*	14	12
CC(C)(C)n1nnnc1C(c1cccnc1)N(Cc1ccccc1)Cc1ccco1 (stereo not given)	-1	-4	18	18*	6	2
N=c1c2c(-c3ccccc3)c(-c3ccccc3)n(Cc3ccco3)c2ncn1Cc1ccccc1	56*	54*	3	21*	2	-4
Cc1ccc(-c2nnnn2C2C/C(=N\NC(N)=S)C3OCC2O3)cc1 (stereo not given)	17	11	0	nt	nt	nt
OC(CCN1CCCCC1)(c1ccccc1)C1CCCCC1 (stereo not given)	-34	1	13	20*	6	12
N#Cc1nc(-c2cccs2)oc1N1CCN(c2ccccc2)CC1	-49	-7	12	18*	7	12
CCOc1nc(SCCOc2ccc(Cl)cc2Cl)nc(N(C)C)n1	-39	-16	10	20*	20	44*
CCOc1ccccc1NC(=O)C1C2CCC3C(CCC21)C3(Cl)Cl (stereo not given)	-18	-13	10	nt	nt	nt
CCc1nnc(NC(=O)C(CC)CC)s1	5	-8	nt	nt	nt	nt

Screening results: PubChem BioAssay, The Scripps Research Institute Molecular Screening Center
